Data on six compounds can be found in ChEMBL document CHEMBL1154750 (J Med Chem, 2010).

As a reminder, the IC50 is the concentration at which inhibition is half-maximal. A word on the CC50: it is the concentration that lowers cell viability or growth by half.

The target of data set [1] is Neuraminidase (Influenza A virus (A/Puerto Rico/8/1934(H1N1)), UniProt P03468). Nature of the data set: Inhibition of Influenza Virus A/PR/8/34 neuraminidase chemiluminescence-based enzyme inhibition assay. The essentials: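 Chemiluminescent NA assay using NA-Star 1,2-dioxetane sialic acid substrate. Virus culture supernatant was serially 2-fold diluted in NA-Star buffer, and the dilution giving 40:1 signal-to-noise was used. Compound was preincubated with virus for 20 min at 37 C, then substrate (1:500) was added for 30 min at room temperature. Mean of six untreated virus controls set to 100%. IC50 from n = 3 assays, triplicate wells.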
Sequence of Neuraminidase (Influenza A virus (A/Puerto Rico/8/1934(H1N1)), UniProt P03468) (P03468 whole entry): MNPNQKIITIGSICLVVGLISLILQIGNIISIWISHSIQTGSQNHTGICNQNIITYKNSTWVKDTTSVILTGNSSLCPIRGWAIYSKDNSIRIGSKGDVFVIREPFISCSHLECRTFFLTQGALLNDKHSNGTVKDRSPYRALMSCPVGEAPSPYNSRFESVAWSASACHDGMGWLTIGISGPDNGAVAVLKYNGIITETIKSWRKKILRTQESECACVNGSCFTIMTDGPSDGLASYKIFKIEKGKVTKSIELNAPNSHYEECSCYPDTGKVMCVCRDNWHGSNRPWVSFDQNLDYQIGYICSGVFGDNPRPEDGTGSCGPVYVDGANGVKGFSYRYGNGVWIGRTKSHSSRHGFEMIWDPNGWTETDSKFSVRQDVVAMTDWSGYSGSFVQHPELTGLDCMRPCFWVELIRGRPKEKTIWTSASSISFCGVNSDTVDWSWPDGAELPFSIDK

The target of data set [2] is T1, Neuraminidase (Influenza A virus, UniProt B4URF0). As to the kind of experiment: Inhibition of Influenza Virus A/Potsdam/15/81 (H1N1) neuraminidase.
T1 sequence (B4URF0 whole entry): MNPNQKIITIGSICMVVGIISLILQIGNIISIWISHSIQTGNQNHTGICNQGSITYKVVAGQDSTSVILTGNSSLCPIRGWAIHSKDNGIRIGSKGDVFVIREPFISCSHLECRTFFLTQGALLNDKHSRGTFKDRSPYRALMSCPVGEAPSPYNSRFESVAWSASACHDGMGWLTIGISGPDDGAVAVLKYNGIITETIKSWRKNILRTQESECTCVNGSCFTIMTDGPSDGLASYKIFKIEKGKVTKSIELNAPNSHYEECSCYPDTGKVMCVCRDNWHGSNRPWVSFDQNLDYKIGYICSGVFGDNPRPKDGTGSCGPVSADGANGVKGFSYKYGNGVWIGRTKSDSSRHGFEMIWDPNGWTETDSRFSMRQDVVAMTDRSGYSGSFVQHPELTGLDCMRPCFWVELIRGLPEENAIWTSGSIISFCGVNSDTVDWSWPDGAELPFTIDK
Data set [3] deals with T1, Neuraminidase. As to the kind of experiment: Inhibition of Influenza Virus A/Horneburg/IDT7489/08 (H1N1) neuraminidase. The essentials: (§1)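 Swine H1N1 isolate NA measured by NA-Star chemiluminescence. The virus supernatant dilution giving 40:1 signal-to-noise was incubated with compound for 20 min at 37 C, then dioxetane sialic acid substrate (1:500) was added for 30 min at room temperature. Six untreated virus controls set to 100%. IC50 from n ≥ 4 assays, triplicate wells.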

The target of data set [4] is T1, Neuraminidase. As to the kind of experiment: Inhibition of Influenza Virus A/Belzig/2/01 (H1N1) neuraminidase. Details: species or system Influenza A virus (A/swine/Belzig/2/2001(H1N1)). The essentials: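 Swine H1N1 NA assayed by NA-Star chemiluminescence. Compound was mixed with the diluted virus supernatant (dilution giving 40:1 signal-to-noise) for 20 min at 37 C, then substrate (1:500) was added for 30 min at room temperature. Activity relative to six untreated virus controls; IC50 from one assay, each concentration in triplicate.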

Data set [5] deals with T1, Neuraminidase. Nature of the data set: Inhibition of Influenza Virus A/Brest/IDT7490/08 (H1N1) neuraminidase. The procedure, abridged: as §1
The next data set relates to Influenza A virus. Nature of the data set: Antiviral activity against Influenza A virus (A/Puerto Rico/8/34(H1N1)) in MDCK cells assessed as reduction in plaque number by plaque reduction assay. The settings on record: A/Puerto Rico/8/1934(H1N1). (In general: Plaques are areas of infected cells; plaque reduction assays count them against a control.)
Data set [6] can be described thus: Cytotoxicity against MDCK cells. The data set is classed as cell-based, Canis lupus familiaris. The following applies: dog. The procedure, abridged:
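Confluent 3-day-old MDCK monolayers in EMEM with 10% FBS were exposed to serial 2-fold dilutions (triplicate) for 72 h at 37 °C, 5% CO2. Cells were fixed and stained with crystal violet-formalin, dye was extracted, and OD was read at 550/630 nm. Viability is given relative to six mock-treated controls. CC50 comes from the mean dose-response curve of two independent assays.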

Compound `CC(C)=CCC/C(C)=C/CC/C(C)=C/CO` [FARNESOL] yielded an IC50 in data set [1] of 81.4 µM.
`O[C@@H](CC/C=C/c1ccccc1)CCc1ccccc1` gave an IC50 in data set [1] of 4.13 µM.
Turning to `O=C(CCc1ccccc1)C[C@@H]1C[C@@H](c2ccccc2)c2c(cc(/C=C/c3ccccc3)oc2=O)O1` [KATSUMADAIN A], the IC50 turned out to be 0.00073 µM against Neuraminidase [2]; 0.00111 µM on Neuraminidase [3]; 0.00059 µM on Neuraminidase [4]; 1.05 µM in data set [1]; 0.00164 µM against Neuraminidase [5]; 11.8 µM in the data set on Influenza A virus. This compound also displayed a CC50 in data set [6] of 66.9 µM.
As for `O=C(/C=C(O)\C=C\c1ccccc1)CCc1ccccc1`, half-maximal inhibition in data set [1] (IC50) required 4.67 µM.
On the same count and under the same terms, next, `O=C(/C=C/C=C/c1ccccc1)CCc1ccccc1`: 6.1 µM; `O[C@@H](CCc1ccccc1)C[C@H](O)/C=C/c1ccccc1`: 29.8 µM.
